How the values were obtained:
[1] = Inhibition of Vibrio cholerae alpha carbonic anhydrase incubated for 30 mins prior to testing measured for 10 to 100 secs by phenol red-based stopped-flow CO2 hydration assay
Summary of the method: (§1)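 Stopped-flow CO2 hydrase assay on the α, β and γ isoforms of V. cholerae CA. KI values are the mean of 3 independent assays, with errors of ±5–10% of the reported values.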

[2] = Inhibition of Vibrio cholerae beta carbonic anhydrase incubated for 30 mins prior to testing measured for 10 to 100 secs by phenol red-based stopped-flow CO2 hydration assay; summary of the method: as §1
[3] = Inhibition of Vibrio cholerae gamma carbonic anhydrase incubated for 30 mins prior to testing measured for 10 to 100 secs by phenol red-based stopped-flow CO2 hydration assay; summary of the method: as §1

SMILES | Ki [1] [nM] | Ki [2] [µM] | Ki [3] [nM]
Nc1ccc2c(c1)B(O)OC2 | 165 | 21.8 | 1170
OB1OCc2ccc(NC(=S)Nc3ccc(F)cc3)cc21 | 112 | 6.35 | 544
O=C(Nc1ccc(Cl)cc1)Nc1ccc2c(c1)B(O)OC2 | 56 | 19.5 | 650
O=C(Nc1ccc2c(c1)B(O)OC2)Nc1c(Cl)cc(Cl)cc1Cl | 76 | 84.5 | 895
CC(=O)c1ccc(NC(=O)Nc2ccc3c(c2)B(O)OC3)cc1 | 103 | 65.1 | 1130
Cc1ccc(NC(=S)Nc2ccc3c(c2)B(O)OC3)cc1 | 109 | 2.59 | 1760
OB1OCc2ccc(NC(=S)NCc3ccco3)cc21 | 220 | 31.9 | 2000
O=C(NCc1ccco1)Nc1ccc2c(c1)B(O)OC2 | 164 | 79.9 | 1230
O=C(Nc1ccc(C(F)(F)F)cc1)Nc1ccc2c(c1)B(O)OC2 | 46 | 55.1 | 957
OB1OCc2ccc(NC(=S)NCc3ccccc3)cc21 | 96 | 30.4 | 3960
O=[N+]([O-])c1ccc2c(c1)B(O)OC2 | 142 | 8.87 | 818
COc1ccc(C)cc1NC(=O)Nc1ccc2c(c1)B(O)OC2 | 556 | 67.3 | 410
OB1OCc2cc(F)ccc21 [TAVABOROLE] | 157 | 97.3 | 841
OB1OCc2ccc(NC(=S)Nc3ccc4ccccc4c3)cc21 | 603 | 26 | 2970
O=[N+]([O-])c1ccc(NC(=S)Nc2ccc3c(c2)B(O)OC3)cc1 | 80 | 0.933 | 687
OB1OCc2ccccc21 [BENZOXABOROLE] | 319 | 70.3 | 2840
COc1ccc(NC(=S)Nc2ccc3c(c2)B(O)OC3)cc1 | 165 | 2.3 | 874
OB1OCc2ccc(NC(=S)NCCc3ccccc3)cc21 | 102 | 18.4 | 554
O=C(Nc1ccccc1)Nc1ccc2c(c1)B(O)OC2 | 117 | 56.4 | 705
O=C(NCc1ccccc1)Nc1ccc2c(c1)B(O)OC2 | 90 | 42.1 | 1870
Cc1cc(Cl)cc(CNC(=O)Nc2ccc3c(c2)B(O)OC3)c1 | 53 | 61.3 | 718
OB1OCc2ccc(NC(=S)Nc3ccc(C(F)(F)F)cc3)cc21 | 72 | 1.25 | 1920
O=C(Nc1ccc(F)cc1)Nc1ccc2c(c1)B(O)OC2 | 48 | 28 | 644
OB1OCc2ccc(NC(=S)Nc3ccccc3)cc21 | 1200 | 19.1 | 834

From ChEMBL document CHEMBL4725479, “Benzoxaboroles: New Potent Inhibitors of the Carbonic Anhydrases of the Pathogenic Bacterium Vibrio cholerae” (ACS Med Chem Lett, 2020)
